eIF4E-4G inh – eIF4E/eIF4G interaction inhibition in translation initiation. P63073+Q04637. TR-FRET eIF4E-eIF4GI(517-606) binding, 2 h. inhibition, % at 21.7 µM. actives 0.37% (n = 220,000);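 also: 0% = full FRET control wells and 100% = background wells lacking eIF4GI fragment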
14-3-3 Bad PPI – disrupts binding of bovine 14-3-3 zeta to phospho-Bad peptide | actives 0.71% (n = 220,000) | P63103 | TR-FRET 14-3-3zeta/Dy647-pBad peptide displacement, 1 h | inhibition, % at 21.7 µM;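 active = inhibition above about 70%, limit read from the data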;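 also: 0% = full 14-3-3 plus peptide FRET controls and 100% = background without 14-3-3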
Wee1 stabilizer – human Wee1 degradation inhibition, primary screen. P30291. HeLa Luc-Wee1K328M stability, luciferase luminescence; 100% = proteasome inhibitor MG132 effect. reporter increase, % at 5 µM. actives 1.2% (n = 220,000). AID 1321;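 active = activation above the mean of all tested compounds plus 3 SD, set per screening run, cut at about 8.8% in these data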;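 also: cells exposed to compound for 20 h before luminescence read; 0% = DMSO alone and 100% = MG132 at 30 µM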
RBBP9 inh – human RBBP9 hydrolase inhibition. O75884. recombinant RBBP9, FP-Rh probe fluorescence polarization. inhibition, % at 7.94 µM. actives 0.2% (n = 220,000);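 active = inhibition above the campaign mean of all tested compounds plus 3 SD, cut at about 14% in these data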;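 also: plate controls were DMSO wells with RBBP9 for no effect and wells lacking RBBP9 protein for full effect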
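System: RBBP9 protein | Quantity: 2.5 µM RBBP9 dispensing solution, before mixing | Reagent: FP-Rh probe, 375 nM dispensing solution | Timing: Enzyme-compound preincubation 30 min, then probe labeling 45 min, 25 °C | Measured by: Fluorescence polarization | Read-out: % inhibition | Replication: One well per compound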
p47phox inh – inhibitors of human p47phox binding; inhibition, % at 24.7 µM; p47phox/p22phox peptide binding, fluorescence polarization, 2 h; actives 0.53% (n = 220,000); P14598;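 also: 0% = p47phox with labelled peptide and 100% = labelled peptide alone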
Numbers without * were called inactive; . = not tested or not shown; [ ] = remark or other dose. This is a sample that favours compounds with a hit; in the whole collection about 2.8% have one here.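 The calls were made as follows, unless noted: active = inhibition above about 30% (limit read from the data); inactive = the rest.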

SMILES	eIF4E-4G inh	14-3-3 Bad PPI	Wee1 stabilizer	RBBP9 inh	p47phox inh
O=C1OCC/C1=C\OCCCO/C=C1\CCOC1=O	85.8*	5.3	-0.9	-8.2	-14.4
CCN=C(Nc1ccc2c(c1)OCO2)SC1CC(=O)N(c2ccccc2F)C1=O (stereo unspecified)	-2.7	-7.7	-0.7	-9.6	42.2*
CC(=O)c1ccc2c(c1)C1C=CCC1C(c1ccncc1)N2 (stereo unspecified)	-9.2	-6.2	2.2	0.0	1.2
O=C(Cn1nc(C(=O)O)c2ccccc2c1=O)Nc1ccc2c(c1)C(=O)c1ccccc1C2=O	-4.8	80.3*	1.6	-3.9	-9.8
Cc1[nH]n(-c2ccc(F)cc2)c(=O)c1/C=N/c1sc2c(c1C#N)CCCC2	3.6	80.8*	1.7	-3.5	-17.0
Cc1ccc(OCc2nc(-c3ccccn3)n[nH]2)cc1	33.5*[fluorescence artefact?]	-1.2	9.1*	-6.5	-5.8
O=S(=O)(c1cccs1)N1CCN(CC(O)COC2CCCc3ccccc32)CC1 (stereo unspecified)	0.4	78.8*	-4.3	-0.8	-17.4
N#Cc1ccc(N/N=C/c2cn(-c3ccccc3)nc2-c2ccccc2)c([N+](=O)[O-])c1	6.2	8.2	2.5	-5.0	51.1*
C[C@@H]1NC(=O)[C@H](CCC(=O)O)NC(=O)c2cc([N+](=O)[O-])cc(F)c2NCCC[C@@H](C(N)=O)NC1=O	0.9	-0.5	-2.5	-13.2	-8.1
CCn1cc(C=C2C(=O)c3ccccc3C2=O)c2ccccc21	-230.0	-306.1	0.8	-2.9	75.1*
COc1ccc(/C=C/C(=O)Nc2cc(=O)n(C)c(=O)n2C)cc1	15.2	25.3	9.7*	6.7	-1.1
CC1Cc2cc(/C(O)=C3/C(=O)C(=O)N(CCCn4ccnc4)C3c3cccnc3)ccc2O1 (stereo unspecified)	-6.1	19.1	-2.1	-4.0	-12.0
CC(C)N(CCO)C(=O)C(c1ccccc1)c1ccccc1	2.9	-10.4	10.8*	-7.9	-3.7
Cc1ccc(S(=O)(=O)N2CCN(C(=O)CC(C)(C)C)CC2)cc1	2.0	-16.9	9.8*	2.7	-4.3
COc1ccc2nc(-c3ccco3)c(-c3ccco3)nc2c1	27.0	29.0	-1.2	6.2	0.3
CCN1CCN(C(c2cccs2)C(C)NS(=O)(=O)c2ccc(C)cc2)CC1 (stereo unspecified)	1.1	-3.4	-0.9	-11.6	-2.9
COc1ccccc1NC(=O)OCC#CCOC(=O)Nc1ccccc1OC	0.9	3.5	0.4	-6.2	4.8
S=c1[nH]c(-c2ccccc2)cn1/N=C/c1ccc(Br)cc1	-3.0	1.2	5.3	-9.3	1.6
Cn1c(SCC(=O)Nc2ccc3c(c2)oc2ccccc23)nnc1-c1ccccc1	-39.6	71.9*[fluorescence artefact?]	-1.6	-2.5	2.2
CCN1CCN(c2ccc(NC(=O)c3cccc(F)c3)cc2Cl)CC1	-2.1	-3.8	-0.5	1.1	-2.4
Cc1nc2ncnn2c(C)c1Cc1ccc(Cl)cc1F	-2.4	2.3	1.2	0.6	-0.6
CC1CCN(CCCNC(=O)c2ccc(CS(=O)(=O)Cc3ccccc3F)o2)CC1	3.9	-6.2	2.1	0.7	-43.0
COc1cccc(C(=O)Nc2nnc(-c3ccc(F)cc3)o2)c1	95.0*	-7.5	.	.	-7.7
N#Cc1c(NC(=O)CSc2nnc(-c3ccco3)n2-c2ccccc2)sc2c1CCC2	7.6	1.4	-1.1	-0.8	-48.3
N#CCc1cc2ccc3cccc4ccc(c1)c2c34	0.1	-1.9	22.3*	-6.1	-26.2
SMILES	eIF4E-4G inh	14-3-3 Bad PPI	Wee1 stabilizer	RBBP9 inh	p47phox inh
N=C(N)SCc1cn2ccccc2n1	8.5	13.5	8.8*	-3.1	-8.0
COc1cccc(-n2nc(C(C)=O)c(=O)[nH]c2=O)c1	0.6	2.7	-0.1	-4.2	1.2
CC(=O)Nc1cccc(/C(C)=N/NC(=O)c2ccc(O)cc2)c1	-3.7	-11.5	10.1*	-6.6	-9.2
Nc1ccc2nc(-c3cc(Cl)c(N)c(Cl)c3)[nH]c2c1	39.2*[fluorescence artefact?]	53.5	-0.3	3.6	4.5
O=C1c2ccccc2C(=O)N1CCCCSc1nnnn1-c1ccccc1	5.1	1.2	0.5	-10.9	5.2
COc1ccccc1C1CCN(c2ccc(CO)cc2[N+](=O)[O-])CC1	2.0	-6.1	-0.9	-2.6	-6.7
COc1ccccc1NC(=O)Cc1cccs1	3.5	-2.8	2.2	-0.2	-6.1
Cc1ccc(S(=O)(=O)N2CCN(C(=O)CCC(=O)NCc3ccc(F)cc3)CC2)cc1	17.7	-5.6	9.4*	-0.3	-9.5
CCN(CC)CCNc1ncnc2c1[nH]c1ccc(OC)cc12	6.7	-4.2	1.7	-0.4	-11.0

Screening data (PubChem)
